DNMT1 block – human DNMT1 methyltransferase inhibitors, primary screen, biochemical, molecular beacon, fluorescence, HinP1I cleavage, uHTS. DNA (cytosine-5)-methyltransferase 1 (Homo sapiens), P26358. inhibition (reported as % activation of signal), % at 10 µM. hit rate 0.83% among 360,000; in the data active means inhibition above about 50%
Scp1 inh – Scp-1 phosphatase inhibitors, primary screen, biochemical, colorimetric, uHTS; Carboxy-terminal domain RNA polymerase II polypeptide A small phosphatase 1 (Homo …; hit rate 0.88% among 340,000; inhibition, % at 20 µM; Recombinant Scp1, phosphopeptide, malachite green phosphate absorbance;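 active means inhibition above about 50% at 20 µM, limit read from the data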
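Test system: SCP-1 phosphatase catalytic domain, residues 76-261; measured by: colorimetric phosphate reagent with accelerator and stabiliser, absorbance at 630 nm; timing: enzyme reaction 45 min at room temperature, colour 5 min, stabilisation 30 min; also added: Phosphorylated 17-residue peptide substrate; compound dosing: one concentration, 20 µM, with 1.0% DMSO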
CSN inh – inhibitors of CSN-mediated cullin deneddylation, primary screen, biochemical, fluorescence polarization, uHTS; inhibition, % at 12.5 µM; Purified CSN, SCF-Nedd8-OG deneddylation; COP9 signalosome complex subunit 5 (Homo sapiens), Q92905; AID 651999, 2013; hit rate 0.38% among 360,000;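 active means pattern-corrected inhibition above about 35%, with an unprinted fluorescence ratio check between 0.5 and 1.5, limit read from the data, passing the limit was not always enough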
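Assay system: Purified human Csn5 enzyme expressed in HEK293T cells | Amount: Enzyme 0.24 nM | Measured by: Fluorescence polarization readout | Medium: Tris/NaCl/DTT buffer, pH 7.5 | Compound dosing: One concentration, 12.5 µM, 0.25% DMSO | Times: 90 min incubation of compound, enzyme and substrate at room temperature | Control set: no-enzyme wells high, enzyme-with-substrate wells low | Read-out: % inhibition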
STEP block – STEP phosphatase inhibitors, primary screen, biochemical, fluorescence intensity, uHTS. Tyrosine-protein phosphatase non-receptor type 5 (Homo sapiens), P54829. recombinant STEP, OMFP fluorogenic substrate. hit rate 0.25% among 360,000. inhibition, % at 20 µM;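 active means inhibition at 20 µM, scaled per plate between control wells, above about 37%, limit read from the data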
Target sequence (P54829 whole entry, looked up): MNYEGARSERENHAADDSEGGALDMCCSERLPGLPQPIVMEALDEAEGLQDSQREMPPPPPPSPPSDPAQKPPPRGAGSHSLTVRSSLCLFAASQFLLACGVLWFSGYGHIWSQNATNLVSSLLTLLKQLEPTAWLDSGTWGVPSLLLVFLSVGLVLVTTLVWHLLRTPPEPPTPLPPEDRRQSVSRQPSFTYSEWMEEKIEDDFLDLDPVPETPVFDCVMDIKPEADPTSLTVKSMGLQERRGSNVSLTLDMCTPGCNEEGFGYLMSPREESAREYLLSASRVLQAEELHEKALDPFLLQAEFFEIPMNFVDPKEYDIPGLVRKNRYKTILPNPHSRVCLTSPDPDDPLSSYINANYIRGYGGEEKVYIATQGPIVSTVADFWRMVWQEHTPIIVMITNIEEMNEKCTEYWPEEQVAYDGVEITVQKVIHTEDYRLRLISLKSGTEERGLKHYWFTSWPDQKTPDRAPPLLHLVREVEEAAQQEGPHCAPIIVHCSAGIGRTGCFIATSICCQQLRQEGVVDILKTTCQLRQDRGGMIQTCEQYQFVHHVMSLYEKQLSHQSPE
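Material: STEP (striatal-enriched tyrosine phosphatase) enzyme, cell-free; Compound dosing: 20 µM single dose in 1% DMSO; Technique: fluorescence read at 480 nm ex / 540 nm em; Times: reaction 20 min, ambient temperature; Medium: 50 mM Bis-Tris pH 6.0 with 2.5 mM DTT and 0.005% Tween 20; Also added: OMFP at 25 µM.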
SUMO1-SIM PPI – modulators of SUMO1 protein-protein interactions, primary screen, biochemical, uHTS. SUMO1 binding to a labelled peptide, TR-FRET, 1 h. inhibition, % at 20 µM. hit rate 0.33% among 360,000; in the data active means inhibition above about 37%
LMPTP block – LMPTP phosphatase inhibitors, primary screen, biochemical, fluorescence intensity, uHTS. Low molecular weight phosphotyrosine protein phosphatase (Homo sapiens), P24666. recombinant LMPTP-A, OMFP fluorogenic substrate. inhibition, % at 20 µM. hit rate 0.22% among 360,000. AID 651560, 2012;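 active means compounds that cut the enzyme signal by at least half of the control window in the single-dose screen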
Target sequence (P24666 whole entry, looked up): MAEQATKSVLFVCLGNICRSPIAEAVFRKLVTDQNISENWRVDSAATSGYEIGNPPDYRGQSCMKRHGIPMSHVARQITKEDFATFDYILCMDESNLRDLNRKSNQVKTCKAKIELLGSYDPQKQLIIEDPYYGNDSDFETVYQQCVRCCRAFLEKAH
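Assay system: LMPTP-A phosphatase enzyme | Input: 0.625 nM enzyme | Also added: Fluorogenic phosphatase substrate OMFP at 400 µM final | Compound dosing: One test concentration per compound, 20 µM, with 3% DMSO overall | Schedule: 50 min enzyme reaction at room temperature, protected from light | Signal: Fluorescence intensity | Benchmarks: no-enzyme and uninhibited controls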
Each line names hits and unclear results; the compound was inactive in the other large screens. Only some compounds are listed: those with a hit (about 1.9% of all), similar ones and a draw of the others.

COc1ccc(OC)c(NC(=O)c2csc(Cl)c2OC)c1	none
O=C(COC(=O)c1cnccn1)N=c1sccn1Cc1ccccc1Cl	none
CC(=O)Oc1ccc2c(c1)Oc1cc(OC(C)=O)ccc1C21OC(=O)c2ccccc21	DNMT1 block active
Cc1ccc2nc(SCC(=O)NCc3ccccc3Cl)nc(=O)n2c1	none
O=C(Nc1ccc2c(c1)OCCO2)C(c1ccnc2ccccc12)N1CCN(C/C=C/c2ccccc2)CC1 (stereo not drawn)	none (no result: Scp1 inh)
COc1ccc(/C(O)=C/c2nc3ccc(C(=O)NCCc4cccc(C)c4)cc3[nH]c2=O)cc1OC	none
CCCn1c(SCC(=O)Nc2cccnc2Cl)n[nH]c1=O	none
Cc1oc(-c2cc(F)ccc2F)nc1CN1CCC(C(=O)N2CCOCC2)CC1	SUMO1-SIM PPI 43.9
COc1ccc(CNS(=O)(=O)CCNC(=O)c2cccc(OC)c2)cc1	none
COC(=O)c1ccc(NC(=O)Nc2ccc([N+](=O)[O-])cc2)cc1	LMPTP block 84.7
CSc1nc(N(C)CCO)c2sc3nc(-c4ccco4)c4c(c3c2n1)CCC4	Scp1 inh 78.8
O=C(c1ccc([N+](=O)[O-])cc1)N1CCN(C(=O)c2ccco2)CC1	none
COc1cccc(C(=O)Nc2cccc(C(=O)NC3=NN(c4c(Cl)cc(Cl)cc4Cl)C(=O)C3)c2)c1	SUMO1-SIM PPI 44
O=C(N/N=C/c1ccccc1)c1ccc(-c2ccccc2)cc1	none
CCCCCCC(=O)Nc1nc(C)c(-c2csc(Nc3cc(OC)ccc3OC)n2)s1	SUMO1-SIM PPI 70
N#CC1(NC(=O)COC(=O)Cc2c[nH]c3ccccc23)CCCCC1	none (no result: Scp1 inh)
Cc1cccc(/C=N\NC(=O)c2ccc(Cl)cc2)c1O	Scp1 inh 95
NC(=O)c1c(NC(=O)Cn2nc(C(=O)O)c3ccccc3c2=O)sc2c1CCC2	SUMO1-SIM PPI 66
Cc1cc(Br)c(S(=O)(=O)n2nnc3ccccc32)cc1C	none
O=C(NCC1COc2ccccc2O1)c1ccc(Br)s1 (stereo not drawn)	none
CCCCCn1c(NC(=O)c2ccco2)c(S(=O)(=O)c2ccc(C)cc2)c2nc3ccccc3nc21	none
Cn1cncc1C#Cc1ccc2cc(C3(O)CCCCC3)oc(=O)c2c1	CSN inh 36.2
COc1cc(/C=N/NC(=O)c2ccc(O)cc2)ccc1OCC(=O)Nc1cccc([N+](=O)[O-])c1	SUMO1-SIM PPI 92.7
CCn1cc(C(=O)O)c(=O)c2cc(F)c(N3CCN(C(=O)Nc4ccccc4)CC3)cc21	LMPTP block 51.2
Cc1ccc(-c2csc(C3=C(O)CN(NC(=O)c4ccc([N+](=O)[O-])cc4)C3=N)n2)cc1	none
O=C(NCc1ccccc1Cl)C(=O)NCC1OCCN1S(=O)(=O)c1cccs1 (stereo not drawn)	none
C=C(C)C(=O)Nc1cccc(C2=NOC3(C2)C[C@@H](C(N)=O)N(C(=O)c2ccc(OC)cc2)C3)c1 (stereo partly drawn)	DNMT1 block 96, Scp1 inh 99, SUMO1-SIM PPI 107
O=C(COc1ccc(/C=N/NC(=O)c2ccccc2O)cc1)Nc1ccc([N+](=O)[O-])cc1	CSN inh 42.8
O=C(COc1ccccc1)Nc1cccc(-c2ccc(N3CCOCC3)nn2)c1	none
CN(C)CCNC(=O)c1cccc2[nH]c(-c3ccncc3)nc12	none
CCN=C(N/N=C/c1ccc([N+](=O)[O-])cc1)SC	Scp1 inh 103.8
Cc1cc(C)c(C#N)c(SCC(=O)Nc2nonc2N)n1	SUMO1-SIM PPI 46.0
COc1cccc2nc3c(C(=O)NCCN(C)C)cccc3cc12	DNMT1 block 60
COc1ccc(OC)c(Nc2nc(N(C)c3ccccc3)nc(N)c2[N+](=O)[O-])c1	none
COc1ccc(-n2c(C)cc(/C=C3\SC(=S)NC3=O)c2C)cc1	none
CC(=O)c1c(C)[nH]c(C(=O)COC(=O)c2ccc3c(=O)n4c(nc3c2)CCC4)c1C	none
CC(=O)c1ccc(N2CCN(C(=O)C3CCN(S(=O)(=O)Cc4ccccc4)CC3)CC2)cc1	CSN inh 92.1
COc1ccc(/C=C2\SC(=S)N(CCC(=O)Nc3ccc(C(=O)O)cc3)C2=O)cc1OC	Scp1 inh 95, STEP block 85
Cc1cc(N2CCC(C)CC2)nc2cccc(O)c12	LMPTP block 61.7
CN(Cc1ccccc1)S(=O)(=O)c1ccc(Cl)nc1	CSN inh 39.6
COc1cc([N+](=O)[O-])ccc1NC(=O)CN1CCN(C(=O)c2ccco2)CC1	none
O=C(N/N=C/c1cccc([N+](=O)[O-])c1)C1CC(=O)N(c2ccc(F)cc2)C1 (stereo not drawn)	none
O=[N+]([O-])c1cc(CN2CCOCC2)c2cccnc2c1O	Scp1 inh 65.7 (no result: DNMT1 block, CSN inh, STEP block, SUMO1-SIM PPI, LMPTP block)
NC(=O)c1c(NC(=O)Cn2nc(C(=O)O)c3ccccc3c2=O)sc2c1CCCC2	none
Cc1cc(NC(=O)/C(C#N)=C/c2ccc(-c3cccc(C(F)(F)F)c3)o2)n(-c2ccccc2)n1	none
CCOc1ccc(CCNC(=O)CN2C(=O)NC3(CCCCCC3)C2=O)cc1OCC	SUMO1-SIM PPI 48
CC1CN(C(C)C)C(=S)NC1=O (stereo not drawn)	none
COc1ccc(Cl)cc1Nc1nc(-c2sc(NC(=O)CC(C)C)nc2C)cs1	SUMO1-SIM PPI 55
COc1cc(OC)cc(C(=O)NC(=S)NCCc2ccccc2)c1	none
CCN(CC)C(=O)C(C)OC(=O)COc1ccc(Cl)cc1C (stereo not drawn)	none
O=C(C1CCN(S(=O)(=O)Cc2ccccc2)CC1)N1CCN(c2ncccn2)CC1	CSN inh 101.0
COc1ccc(/C=N/OCC(=O)N=Nc2c(O)[nH]c3ccc(Br)cc23)cc1	DNMT1 block 79.2
O=C(N/N=C/c1ccc(OC(=O)c2ccco2)cc1)c1ccncc1	none
CCOC(=O)c1c(NC(=S)Nc2ccc(Cl)cc2)sc2c1CCN(C)C2	CSN inh 61.4
COc1ccc(C2OC(CCc3ccccc3)CC3=C2C(=O)OC(C)(C)O3)cc1 (stereo not drawn)	none (no result: Scp1 inh)
O=Nc1c(O)c2ccccc2c2ccccc12	DNMT1 block 58
CCCCCC(=O)Nc1nc(C)c(-c2csc(Nc3cc(Cl)ccc3C)n2)s1	SUMO1-SIM PPI 81

Compound activity from PubChem.
